Consider 31 molecules from ChEMBL document CHEMBL3588746, “Using click chemistry toward novel 1,2,3-triazole-linked dopamine D3 receptor ligands” (Bioorg Med Chem, 2015).

A value given as a limit tells only on which side of the number the result lay.

The target in series [1] is T1, D(4) dopamine receptor (Homo sapiens, UniProt P21917).
T1 sequence (P21917 whole entry): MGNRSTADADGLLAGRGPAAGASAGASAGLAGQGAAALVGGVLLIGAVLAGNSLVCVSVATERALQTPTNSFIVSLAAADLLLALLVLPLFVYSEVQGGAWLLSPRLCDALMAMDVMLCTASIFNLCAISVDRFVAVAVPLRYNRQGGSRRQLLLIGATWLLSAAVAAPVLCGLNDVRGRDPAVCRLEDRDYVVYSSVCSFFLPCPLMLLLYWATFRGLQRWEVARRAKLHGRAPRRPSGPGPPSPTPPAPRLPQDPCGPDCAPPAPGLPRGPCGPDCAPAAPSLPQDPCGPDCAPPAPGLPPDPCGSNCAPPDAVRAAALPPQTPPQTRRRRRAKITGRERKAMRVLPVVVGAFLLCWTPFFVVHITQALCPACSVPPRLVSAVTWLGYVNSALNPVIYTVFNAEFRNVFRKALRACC
Put plainly: Displacement of [3H]-N-methylspiperone from human dopamine D4 receptor expressed in HEK293 cell membranes after 1 hr by liquid scintillation counting analysis.

The target in series [2] is D(3) dopamine receptor (Homo sapiens, UniProt P35462). In words: Displacement of [3H]-N-methylspiperone from human dopamine D3 receptor expressed in HEK293 cell membranes after 1 hr by liquid scintillation counting analysis.
Chain of D(3) dopamine receptor (P35462 whole entry): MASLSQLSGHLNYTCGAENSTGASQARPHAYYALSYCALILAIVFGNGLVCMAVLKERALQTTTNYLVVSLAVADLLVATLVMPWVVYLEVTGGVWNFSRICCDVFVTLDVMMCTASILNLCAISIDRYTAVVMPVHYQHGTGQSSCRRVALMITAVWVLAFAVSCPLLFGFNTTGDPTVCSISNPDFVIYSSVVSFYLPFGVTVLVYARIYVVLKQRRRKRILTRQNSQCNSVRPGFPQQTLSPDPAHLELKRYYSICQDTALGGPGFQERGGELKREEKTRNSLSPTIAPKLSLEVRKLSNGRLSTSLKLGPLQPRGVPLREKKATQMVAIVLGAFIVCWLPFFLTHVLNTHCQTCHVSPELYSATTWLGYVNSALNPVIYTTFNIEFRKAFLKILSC
Series [3] is filed under the species Homo sapiens. Put plainly: Selectivity ratio of Ki for human dopamine D2 receptor to Ki for human dopamine D3 receptor. The procedure, abridged: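 Ki values from [3H]N-methylspiperone (0.4 nM) competition in membranes from HEK293 cells stably expressing human D2R or D3R, 10 μg protein per tube. Incubated 1 h at room temperature in triplicate, with 10 μM butaclamol defining nonspecific binding. […] Ratio is D2R Ki divided by D3R Ki.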

Series [4] addresses D(2) dopamine receptor (Homo sapiens, UniProt P14416). In words: Displacement of [3H]-N-methylspiperone from human dopamine D2 receptor expressed in HEK293 cell membranes after 1 hr by liquid scintillation counting analysis.
Series [5] is described as follows: Metabolic stability in mouse liver microsomes assessed as compound remaining at 1 uM after 60 mins by LC/MS/MS analysis in presence of NADPH regenerating system. Format: ADME. Particulars: read-out: Stability.
Series [6] in a line: Metabolic stability in mouse liver microsomes assessed as compound remaining at 1 uM after 30 mins by LC/MS/MS analysis in presence of NADPH regenerating system. Format: ADME. Particulars: read-out: Stability. The procedure, abridged:
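Mouse liver microsomes at 0.2 mg/mL with compound at 1 μM final, in 100 mM potassium phosphate pH 7.4. Reaction started by adding microsomes, triplicate. Sampled at 0, 30 and 60 min and quenched with ice-cold acetonitrile plus internal standard. Percent parent remaining measured by LC/MS/MS. Controls lacking NADPH were run; testosterone served as positive control.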

Chain of D(2) dopamine receptor (P14416 whole entry): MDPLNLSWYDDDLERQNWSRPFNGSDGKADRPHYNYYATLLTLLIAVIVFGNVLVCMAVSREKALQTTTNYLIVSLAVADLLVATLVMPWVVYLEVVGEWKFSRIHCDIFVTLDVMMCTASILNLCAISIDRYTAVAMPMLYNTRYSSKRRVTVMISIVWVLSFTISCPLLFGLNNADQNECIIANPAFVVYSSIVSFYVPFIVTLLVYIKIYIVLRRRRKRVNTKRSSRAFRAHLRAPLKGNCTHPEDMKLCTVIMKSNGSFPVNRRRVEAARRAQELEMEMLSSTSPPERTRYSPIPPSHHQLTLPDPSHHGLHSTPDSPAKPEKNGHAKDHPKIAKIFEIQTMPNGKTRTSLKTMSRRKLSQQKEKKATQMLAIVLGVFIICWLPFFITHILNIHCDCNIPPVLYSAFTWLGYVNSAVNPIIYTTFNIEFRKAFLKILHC

`COc1ccccc1N1CCN(CCCCn2cc(-c3ccc4c(c3)Cc3ccccc3-4)nn2)CC1`: the results for the Ki in series [1], in series [2] and in series [4] were 588 nM, 5.55 nM and 50.1 nM, respectively. In addition, the Ratio Ki in series [3] amounted to 9.
For `Clc1cccc(N2CCN(CCCCc3cn(-c4ccc5ccccc5c4)nn3)CC2)c1Cl`, in that order: > 2000 nM, 3.8 nM, 80.8 nM and 21.
In the case of `COc1ccccc1N1CCN(CCCCc2cn(-c3ccccc3)nn2)CC1`, the Ki in series [1] was determined as 486 nM; in series [2] it was 5.42 nM; in series [4], 53.6 nM. Moreover, the Ratio Ki in series [3] was 10.
For `COc1ccccc1N1CCN(CCCCn2cc(-c3ccc(-c4ccccc4)cc3)nn2)CC1`, in that order: 425 nM, 5.88 nM, 69 nM and 12.
For `COc1ccccc1N1CCN(CCCCc2cn(-c3cccc4ncccc34)nn2)CC1`, in that order: > 1000 nM, 13.1 nM, 83.4 nM and 6.4.
Consider `OC(CCn1cc(-c2ccc(-c3ccccc3)cc2)nn1)CN1CCN(c2cccc(Cl)c2Cl)CC1` (racemic), for which the Ki in series [1] is > 7000 nM; in series [2], 55.8 nM; in series [4], 15100 nM. The Ratio Ki in series [3] was found to be 270.
The corresponding values for `COc1ccccc1-c1cn(CCC(O)CN2CCN(c3ccccc3OC)CC2)nn1` (racemic) are > 3000 nM, 493 nM, 1020 nM and 2.1.
The corresponding values for `Clc1cccc(N2CCN(CCCCn3cc(-c4ccc5c(c4)Cc4ccccc4-5)nn3)CC2)c1Cl` are > 20000 nM, 14 nM, 885 nM and 63.
The corresponding values for `OC(CCn1cc(-c2ccc3ccccc3c2)nn1)CN1CCN(c2cccc(Cl)c2Cl)CC1` (racemic) are > 20000 nM, 25.2 nM, 18800 nM and 745.
For `OC(CCn1cc(-c2ccc3[nH]ccc3c2)nn1)CN1CCN(c2cccc(Cl)c2Cl)CC1` (racemic), the Ki in series [2] came out at 5.85 nM; in series [4] it was 963 nM. Besides, the Ratio Ki in series [3] stood at 165. In addition, the remaining at 1 h, 1 µM in series [5] amounted to 35%. Besides, the remaining at 0.5 h, 1 µM in series [6] stood at 45%.
Regarding `COc1ccccc1N1CCN(CC(O)CCn2cc(-c3ccc4ncccc4c3)nn2)CC1` (racemic), the Ki in series [1] is > 3000 nM; in series [2], 68.2 nM; in series [4] it was 424 nM. The Ratio Ki in series [3] amounted to 6.2.
Take `Clc1cccc(N2CCN(CCCCn3cc(-c4ccc(-c5ccccc5)cc4)nn3)CC2)c1Cl`: the results for the Ki in series [1], in series [2] and in series [4] were > 10000 nM, 8.32 nM and 2590 nM, respectively. Further, the Ratio Ki in series [3] was determined as 311.
For `COc1ccccc1N1CCN(CCCCc2cn(-c3ccc4[nH]ccc4c3)nn2)CC1`, the Ki came to 353 nM in series [1], 3.1 nM in series [2] and 51.8 nM in series [4]. The Ratio Ki in series [3] was 17.
For `COc1ccccc1N1CCN(CCCCc2cn(-c3ccc4c(c3)Cc3ccccc3-4)nn2)CC1`, in that order: 329 nM, 1.59 nM, 57.2 nM and 36.
The corresponding values for `COc1ccccc1N1CCN(CCCCn2cc(-c3ccc4ncccc4c3)nn2)CC1` are 269 nM, 6.73 nM, 42.5 nM and 6.3.
The corresponding values for `COc1ccccc1N1CCN(CCCCc2cn(-c3ccc4ccccc4c3)nn2)CC1` are 299 nM, 2.93 nM, 31.5 nM and 11.
Regarding `OC(CCn1cc(-c2cnc3ccccc3c2)nn1)CN1CCN(c2cccc(Cl)c2Cl)CC1` (racemic), the Ki in series [2] was determined as 18 nM; in series [4] it was 244 nM. For the same molecule, the Ratio Ki in series [3] worked out at 14. Besides, the remaining at 1 h, 1 µM in series [5] was determined as 26%.
On to `COc1ccccc1N1CCN(CCCCn2cc(-c3ccccc3)nn2)CC1`, for which the values for the Ki in series [1], in series [2] and in series [4] were 480 nM, 22.9 nM and 137 nM, respectively. For the same molecule, the Ratio Ki in series [3] turned out to be 6.
For `COc1ccccc1N1CCN(CCCCn2cc(-c3ccc4[nH]ccc4c3)nn2)CC1`, in that order: 222 nM, 5.48 nM, 43.7 nM and 8.
The corresponding values for `Clc1cccc(N2CCN(CCCCn3cc(-c4ccc5ncccc5c4)nn3)CC2)c1Cl` are > 1000 nM, 1.35 nM, 53.9 nM and 40.
For `Clc1cccc(N2CCN(CCCCc3cn(-c4ccc5[nH]ccc5c4)nn3)CC2)c1Cl`, in that order: 510 nM, 1 nM, 46.6 nM and 47.
On to `Clc1cccc(N2CCN(CCCCc3cn(-c4ccc5c(c4)Cc4ccccc4-5)nn3)CC2)c1Cl`, for which the Ki in series [1] came out at 4450 nM; in series [2], 5.05 nM; in series [4], 424 nM. The Ratio Ki in series [3] worked out at 84.
With `O=C(NCCC(O)CN1CCN(c2cccc(Cl)c2Cl)CC1)c1cnc2ccccc2c1` (stereo unspecified), the results for the Ki in series [2] and in series [4] were 2.91 nM and 321 nM, respectively. For the same molecule, the Ratio Ki in series [3] stood at 110. Moreover, in series [5], the remaining at 1 h, 1 µM is 4%.
`COc1ccccc1N1CCN(CC(O)CCn2cc(-c3ccccc3)nn2)CC1` (racemic): the values for the Ki in series [1], in series [2] and in series [4] were > 3000 nM, 173 nM and 1210 nM, respectively. In addition, the Ratio Ki in series [3] was determined as 7.
The corresponding values for `Clc1cccc(N2CCN(CCCCn3cc(-c4ccc5ccccc5c4)nn3)CC2)c1Cl` are > 1000 nM, 7.7 nM, 103 nM and 13.
As for `COc1ccccc1N1CCN(CC(O)CCn2cc(-c3ccc(-c4ccccc4)cc3)nn2)CC1` (racemic), the results for the Ki in series [1], in series [2] and in series [4] were > 2000 nM, 30.5 nM and 819 nM, respectively. The Ratio Ki in series [3] was determined as 27.
The corresponding values for `COc1ccccc1N1CCN(CC(O)CCn2cc(-c3ccc4c(c3)Cc3ccccc3-4)nn2)CC1` (racemic) are > 1000 nM, 18.5 nM, 607 nM and 33.
Consider `COc1ccccc1N1CCN(CC(O)CCn2cc(-c3ccc4[nH]ccc4c3)nn2)CC1` (racemic), for which the Ki in series [2] turned out to be 33.6 nM; in series [4], 789 nM. Moreover, the Ratio Ki in series [3] worked out at 23. In addition, the remaining at 1 h, 1 µM in series [5] was 27%. Besides, the remaining at 0.5 h, 1 µM in series [6] was found to be 44%.
Consider `COc1ccccc1N1CCN(CCCCn2cc(-c3ccc4ccccc4c3)nn2)CC1`, for which the values for the Ki in series [1], in series [2] and in series [4] were 232 nM, 11.1 nM and 23.3 nM, respectively. For the same molecule, in series [3], the Ratio Ki is 2.1.
With `COc1ccccc1N1CCN(CC(O)CCn2cc(-c3ccc4ccccc4c3)nn2)CC1` (racemic), the Ki is > 2000 nM in series [1], 40.7 nM in series [2] and 189 nM in series [4]. In series [3], the Ratio Ki was determined as 4.6.
For `Clc1cccc(N2CCN(CCCCn3cc(-c4ccc5[nH]ccc5c4)nn3)CC2)c1Cl`, in that order: > 2000 nM, 1.47 nM, 56.1 nM and 38.
